Experimental data reported in ChEMBL document CHEMBL1649306, “Arylimidamide DB766, a potential chemotherapeutic candidate for Chagas' disease treatment” (Antimicrob Agents Chemother, 2010).
pIC50: −log10 of the molar value. Several values for one entry are separate records, joined by “and”; a condition that tells them apart may be missing. Identical values can stand only once. Activity calls are given as the source filed them. The rule behind the calls is not given here.

Columns and labels:
Trypanosoma cruzi [1] = assay: Antitrypanosomal activity against bloodstream forms of Trypanosoma cruzi Y infected in Swiss mouse cardiomyocytes assessed as parasite mitochondrial swelling at 10 ug/ml after 24 hrs by transmission electron microscopy; type: functional, organism-based
Procedure, shortened: (§1)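 Y-strain bloodstream trypomastigotes treated 2 to 24 h at 37°C. Fixed 60 min at 4°C in 2.5% glutaraldehyde in 0.1 M cacodylate, pH 7.2. Postfixed 1 h at 4°C in 1% OsO4 with 0.8% potassium ferricyanide. Acetone-dehydrated, Epon-embedded, sections stained with uranyl acetate and lead citrate, ultrastructure examined by TEM.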

Trypanosoma cruzi [2] = assay: Antitrypanosomal activity against bloodstream forms of Trypanosoma cruzi CL after 24 hrs by light microscopy in presence of 50% mouse blood; type: functional, organism-based
Procedure, shortened: (§2)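 Bloodstream trypomastigotes kept at 4°C for 24 h in freshly isolated 50% mouse blood with serial dilutions (up to 32 μM). Motile live parasites counted in a Neubauer chamber by light microscopy; IC50 calculated as concentration reducing parasite number by 50%.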

Trypanosoma cruzi [3] = assay: Antitrypanosomal activity against Trypanosoma cruzi Y bloodstream forms infected in Swiss-Webster mouse assessed as decrease in parasitemia at 100 mg/kg/day, ip administered 8 days postinfection measured on day 120; type: functional; details: route intraperitoneal
Procedure, shortened: (§3)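 Male Swiss mice infected i.p. with 10^4 Y strain bloodstream forms. Given 0.2 ml i.p. at 5 and 8 dpi, or daily for 10 days from 5 dpi; reference drug given by gavage. Parasitemia measured by the Pizzi-Brener method, cumulative mortality checked daily to 120 dpi, n ≥ 6 per group.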

Trypanosoma cruzi [4] = assay: Antitrypanosomal activity against Trypanosoma cruzi Y bloodstream forms infected in Swiss-Webster mouse assessed as survival of mouse at 25 mg/kg/day, ip administered 8 days postinfection measured on day 120; type: functional, organism-based; procedure, shortened: as §3
Trypanosoma cruzi [5] = assay: Selectivity ratio of IC50 for Trypanosoma cruzi Y bloodstream forms to IC50 for Trypanosoma cruzi Y amastigotes; type: functional
Trypanosoma cruzi [6] = assay: Antitrypanosomal activity against Trypanosoma cruzi Columbian bloodstream forms infected in C3H mouse assessed as decrease in parasite load in 50 mg/kg/day, po administered 5 days postinfection for 10 consecutive days measured after 120 days; type: functional, organism-based
Trypanosoma cruzi [7] = assay: Antitrypanosomal activity against bloodstream forms of Trypanosoma cruzi Y after 24 hrs by light microscopy; type: functional, organism-based
Procedure, shortened: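 Bloodstream trypomastigotes from infected Swiss mice at peak parasitemia, 5.0 × 10^6 cells/ml in RPMI 1640 with 5% FBS. Exposed at 37°C to serial dilutions from 0 to 32 μM. Motile live parasites counted by light microscopy in a Neubauer chamber, then IC50 calculated.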

Trypanosoma cruzi [8] = assay: Antitrypanosomal activity against bloodstream forms of Trypanosoma cruzi Y infected in Swiss mouse cardiomyocytes assessed as parasite mitochondrial swelling at 10 ug/ml after 2 hrs by transmission electron microscopy; type: functional, organism-based; procedure, shortened: as §1
Trypanosoma cruzi [9] = assay: Antitrypanosomal activity against bloodstream forms of Trypanosoma cruzi YuYu after 24 hrs by light microscopy in presence of 50% mouse blood; type: functional, organism-based; procedure, shortened: as §2
Mus musculus [10] = assay: Toxicity in […](H-2k) mouse assessed as effect on GPT level at 100 mg/kg/day, […]; type: organism-based; details: in vivo
Trypanosoma cruzi [11] = assay: Antitrypanosomal activity against bloodstream forms of Trypanosoma cruzi Y infected in Swiss mouse cardiomyocytes assessed as intracellular parasitemia at 10.6 uM after 72 hrs by Pizzi-Brener method; type: functional, organism-based
Mus musculus [12] = assay: Hepatotoxicity against Swiss-Webster mouse assessed as GPT at 100 mg/kg/day measured after 14 days postinfection; type: toxicity, organism-based; details: in vivo, 336 h
Trypanosoma cruzi [13] = assay: Antitrypanosomal activity against Trypanosoma cruzi RBVIII epimastigotes after 24 hrs by light microscopy; type: functional, organism-based
Procedure, shortened: (§4)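 Epimastigotes from 5-day exponential cultures, 5 × 10^6 parasites/ml in LIT medium, incubated at 28°C up to 96 h with DB766 0 to 32 μM or Bz 0 to 250 μM. Counted daily in a Neubauer chamber. IC50 averaged from at least three determinations in duplicate.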

Trypanosoma cruzi [14] = assay: Antitrypanosomal activity against bloodstream forms of Trypanosoma cruzi Y infected in Swiss mouse cardiomyocytes assessed as parasite crista dilation at 10 ug/ml after 2 hrs by transmission electron microscopy; type: functional, organism-based; procedure, shortened: as §1
Trypanosoma cruzi [15] = assay: Antitrypanosomal activity against Trypanosoma cruzi Y infected in Swiss-Webster mouse assessed as decrease in parasite-induced weight loss at 100 mg/kg/day, po administered 5 days post-infection for 10 consecutive days measured on day 120; type: functional, organism-based
Procedure, shortened: (§5)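 Body weight of infected, treated mice followed from 0 to 120 dpi.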

Trypanosoma cruzi [16] = assay: Antitrypanosomal activity against Trypanosoma cruzi Y epimastigotes after 24 hrs by light microscopy; type: functional, organism-based; procedure, shortened: as §4
Trypanosoma cruzi [17] = assay: Antitrypanosomal activity against Trypanosoma cruzi Y bloodstream forms infected in Swiss-Webster mouse assessed as survival rate of mouse at 100 mg/kg/day, ip administered 8 days postinfection measured on day 120; type: functional; details: route intraperitoneal
Procedure, shortened: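 Every-other-day i.p. dosing (5 doses, each 48 h apart) of 100 mg/kg/day in male Swiss mice inoculated with 10^4 Y-strain bloodstream trypomastigotes, n ≥ 6 parasitemia-positive animals. Mortality recorded daily up to 120 dpi as cumulative percentage.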

Trypanosoma cruzi [18] = assay: Antitrypanosomal activity against Trypanosoma cruzi Columbian bloodstream forms infected in C3H mouse assessed as reduction in parasite-induced weight loss at 100 mg/kg/day, po administered 5 days postinfection for 10 consecutive days measured after 120 days; type: functional, organism-based; procedure, shortened: as §5
Trypanosoma cruzi [19] = assay: Antitrypanosomal activity against Trypanosoma cruzi Y bloodstream forms infected in Swiss-Webster mouse assessed as decrease in parasite load at 25 mg/kg/day, ip administered 8 days postinfection measured on day 2; type: functional; design: scale not given: the % may be the effect or the level left; details: route intraperitoneal; procedure, shortened: as §3
Trypanosoma cruzi [20] = assay: Antitrypanosomal activity against Trypanosoma cruzi Y infected in Swiss-Webster mouse assessed as decrease in parasite-induced weight loss at 100 mg/kg/day, ip administered 5 days post-infection for 10 consecutive days measured on day 120; type: functional, organism-based; procedure, shortened: as §5
Trypanosoma cruzi [21] = assay: Antitrypanosomal activity against Trypanosoma cruzi Columbian bloodstream forms infected in C3H mouse assessed as decrease in parasite load at 25 mg/kg/day, ip administered 21 days postinfection measured on day 44; type: functional; design: scale not given: the % may be the effect or the level left; details: route intraperitoneal
Procedure, shortened: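 C3H/He mice infected i.p. with 10^2 Colombian strain bloodstream forms. Treatment started at parasitemia onset (21 dpi) with daily doses for 10 treatments, 0.1 ml i.p. Parasitemia measured by the Pizzi-Brener method; n ≥ 6 parasitemic mice per group.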

Trypanosoma cruzi [22] = assay: Antitrypanosomal activity against Trypanosoma cruzi 855 epimastigotes after 24 hrs by light microscopy; type: functional, organism-based; details: Trypanosoma cruzi, 855, 24 h; procedure, shortened: as §4
Trypanosoma cruzi [23] = assay: Antitrypanosomal activity against Trypanosoma cruzi Y bloodstream forms infected in Swiss mouse cardiomyocytes assessed as parasite crista dilation at 10 ug/ml after 24 hrs by transmission electron microscopy; type: functional, organism-based
Trypanosoma cruzi [24] = assay: Antitrypanosomal activity against Trypanosoma cruzi Y infected in Swiss-Webster mouse assessed as decrease in parasite load at 100 mg/kg/day, ip administered 5 days post-infection for 10 consecutive days measured on day 120; type: functional; details: route intraperitoneal; procedure, shortened: as §3
[25] = Cardiotoxicity against Swiss-Webster mouse cardiomyocytes assessed as creatine kinase cardiac isotype level by MTT assay; type: toxicity, Heart, Cardiomyocyte; details: read-out: LC50 (the source's name)
Procedure, shortened: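 Embryonic cardiomyocytes from Swiss mice, uninfected, exposed to 0 to 96 μM in DMEM at 37°C. Viability followed by CK-MB released into culture supernatant, alongside light-microscopy checks of morphology and spontaneous contraction; assays at least three times in duplicate.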

Structure (SMILES): CC(C)Oc1cc(NC(=N)c2ccccn2)ccc1-c1ccc(-c2ccc(NC(=N)c3ccccn3)cc2OC(C)C)o1
- Activity (Trypanosoma cruzi [1]): Active
- pIC50 (Trypanosoma cruzi [2]): 6.15
- inhibition in vivo at 100 mg/kg/day (Trypanosoma cruzi [3]): > 99%
- Activity (Trypanosoma cruzi [4]): Active
- Selectivity ratio (Trypanosoma cruzi [5]): >533 and 714
- Activity (Trypanosoma cruzi [6]): inactive
- pIC50 (Trypanosoma cruzi [7]): 6.96
- Activity (Trypanosoma cruzi [8]): Active
- pIC50 (Trypanosoma cruzi [9]): 6.09
- Activity (Mus musculus [10]): Non-toxic
- pIC50 (Trypanosoma cruzi [11]): 7.60
- Activity (Mus musculus [12]): Non-toxic
- pIC50 (Trypanosoma cruzi [13]): 6.74
- IC90 (Trypanosoma cruzi [13]): 440 nM
- Activity (Trypanosoma cruzi [14]): Active
- Activity (Trypanosoma cruzi [15]): inactive
- pIC50 (Trypanosoma cruzi [16]): 7.15
- IC90 (Trypanosoma cruzi [16]): 220 nM
- Activity (Trypanosoma cruzi [17]): 60%
- Activity (Trypanosoma cruzi [18]): inactive
- Activity (Trypanosoma cruzi [19]): 78%
- Activity (Trypanosoma cruzi [20]): inactive
- Activity (Trypanosoma cruzi [21]): 73%
- pIC50 (Trypanosoma cruzi [22]): 7.05
- IC90 (Trypanosoma cruzi [22]): 330 nM
- Activity (Trypanosoma cruzi [23]): Active
- inhibition in vivo at 100 mg/kg/day (Trypanosoma cruzi [24]): > 98%
- CC50 [25]: > 10600 nM
